Bioassay records: PubChem BioAssay, several laboratories
Rows were chosen to be rich in hits. Some 5.3% of all compounds tested hit in one or more screens of this group.
Calb FLC – C. albicans growth inhibition with fluconazole, primary screen, CaCi-2 strain, Alamar Blue fluorescence; C. albicans CaCi-2 (fluconazole-resistant clinical isolate) + fluconazole, 48 h; growth inhibition, % (no concentration beside the values); 300,000 tested, 0.57% active;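 active = growth inhibition above about 58% in most replicates, limit read from the data, passing the limit was not always enough; inconclusive = exactly half the replicates above a set limit; inactive = most replicates below a set limit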;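 note: all wells also contain fluconazole at 8 µg/ml as a sub-toxic cotreatment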
CSC inhib – cancer stem cell viability inhibitors, primary screen, luminescence | AID 2717, 2010 | inhibition, % at 7.5 µM | 300,000 tested, 1.1% active | cancer stem cell-like cells viability; in the data active = inhibition above about 75%; inconclusive = no clear call, values can overlap the other calls; tested in HMLE shEcad cells
Mdm2-MdmX inh – inhibitors of human Mdm2-MdmX association, primary screen, cell-based, luminescence, split luciferase, SaOS-2, uHTS; Protein Mdm4 (Homo sapiens) + E3 ubiquitin-protein ligase Mdm2 (Homo sapiens), …; SaOS-2 split-luciferase Mdm2/MdmX complementation; inhibition, % at 8 µM; 330,000 tested, 3% active; AID 485346, 2010;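 active = inhibition of at least 50% at 8 µM in the primary screen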
Target sequence (O15151 whole entry, looked up): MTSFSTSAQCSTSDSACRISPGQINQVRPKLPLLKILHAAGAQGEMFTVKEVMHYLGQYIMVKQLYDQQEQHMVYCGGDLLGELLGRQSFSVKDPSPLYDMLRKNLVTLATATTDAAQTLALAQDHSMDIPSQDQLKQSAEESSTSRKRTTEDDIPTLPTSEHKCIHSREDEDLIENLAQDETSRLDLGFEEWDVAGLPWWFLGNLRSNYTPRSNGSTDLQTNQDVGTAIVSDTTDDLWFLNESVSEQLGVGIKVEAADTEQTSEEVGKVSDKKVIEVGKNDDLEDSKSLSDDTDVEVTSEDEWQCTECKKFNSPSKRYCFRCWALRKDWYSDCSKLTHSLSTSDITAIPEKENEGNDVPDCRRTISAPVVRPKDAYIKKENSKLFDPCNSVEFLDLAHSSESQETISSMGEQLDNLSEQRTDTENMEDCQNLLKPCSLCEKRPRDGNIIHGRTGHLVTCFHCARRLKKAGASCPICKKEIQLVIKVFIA
Target sequence (Q00987 whole entry, looked up): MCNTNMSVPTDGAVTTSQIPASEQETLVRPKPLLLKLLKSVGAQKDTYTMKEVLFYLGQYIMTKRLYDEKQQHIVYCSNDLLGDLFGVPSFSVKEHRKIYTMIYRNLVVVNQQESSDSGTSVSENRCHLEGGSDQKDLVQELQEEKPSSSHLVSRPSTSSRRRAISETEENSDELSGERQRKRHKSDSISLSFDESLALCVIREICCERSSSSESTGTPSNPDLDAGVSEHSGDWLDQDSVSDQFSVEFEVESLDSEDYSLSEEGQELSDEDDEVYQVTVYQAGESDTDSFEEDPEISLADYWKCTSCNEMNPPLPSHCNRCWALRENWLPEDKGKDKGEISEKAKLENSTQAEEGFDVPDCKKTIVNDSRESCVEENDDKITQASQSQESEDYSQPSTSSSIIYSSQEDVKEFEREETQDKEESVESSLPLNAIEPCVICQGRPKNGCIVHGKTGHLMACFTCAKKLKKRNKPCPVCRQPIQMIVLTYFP
NALP3 yeast inh – NALP3 inflammasome inhibitors in reconstituted yeast, primary screen, luminescence, uHTS; Yeast reconstituted NLRP3/ASC/caspase-1, beta-gal luminescence, 24 h; 330,000 tested, 0.39% active; inhibition, % at 10 µM;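 active = inhibition of 50% or more; inactive = inhibition below 50%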
T cruzi repl – inhibitors of intracellular T. cruzi growth, primary screen, luminescence, NIH3T3 host cells. 300,000 tested, 1.4% active. inhibition, % (concentration not given with the values). T. cruzi beta-gal in NIH3T3, 90 h;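 active = mean inhibition across valid replicates above about 55%, limit read from the data; inconclusive = mean below that limit but half or more replicates reach it; inactive = mean below it, under half of replicates reach it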;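 note: signal also drops with host cell toxicity which is not excluded here; higher percent means less beta-gal luminescence so fewer parasites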
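Test system: β-gal T. cruzi (Tulahuen C4) inside NIH/3T3 cells / Quantity: 5,000 cells/well / Measured by: luminescence from GalScreen with 0.05% NP40, read after 60 min / Medium: DMEM plus 2% FBS / Measure: parasite load inhibition, % / Reagent: Tulahuen C4 trypomastigotes, 5000/well / Schedule: co-culture of at least 90 h after 3 h attachment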
Beta apoptosis – inhibitors of cytokine-induced beta cell apoptosis, primary screen, luminescence; AID 435005, 2010; protection from apoptosis, % (test concentration not listed); INS-1E cytokine-induced death, ATP luminescence, 48 h; percent of positive-control rescue, neutral wells zero; 300,000 tested, 0.8% active;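 active = Every replicate reaches about 75%, or at least half do and their mean reaches it too, limit read from the data; inconclusive = At least half of replicates reach the limit but their mean does not; inactive = Under half of replicates reach the limit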;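 note: higher means more ATP so stronger rescue from cytokine killing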
Numbers stand for hits.

`Cc1ccc(CN(C)CCc2ccccn2)cc1` gave Calb FLC inactive, CSC inhib inactive, Mdm2-MdmX inh inactive, NALP3 yeast inh inactive, T cruzi repl 66.9 and Beta apoptosis inactive.
CCCCCCc1cc2cc(S(=O)(=O)c3ccc(C)cc3)c(=O)oc2cc1O was read as Calb FLC inactive, CSC inhib 89, Mdm2-MdmX inh inactive, NALP3 yeast inh inactive, T cruzi repl inactive and Beta apoptosis inactive.
CCC(O)(CC)C(=O)NN(C(=O)Nc1csc2c1CCCC2)c1ccccc1 was read as Calb FLC inactive, CSC inhib inactive, Mdm2-MdmX inh inactive, NALP3 yeast inh inactive, T cruzi repl inactive and Beta apoptosis inactive.
For O=C1ON=C(c2ccc(Cl)cc2)/C1=C/c1ccc(O)cc1 the results were Calb FLC inactive, CSC inhib 79, Mdm2-MdmX inh inactive, NALP3 yeast inh inactive, T cruzi repl inactive and Beta apoptosis inactive.
`O=C(NC1CCCC1)C1CC1c1ccccc1` (configuration not stated) gave Calb FLC inactive, CSC inhib inactive, Mdm2-MdmX inh inactive, NALP3 yeast inh inactive, T cruzi repl inactive and Beta apoptosis inactive.
`CN(C)CCCN(C(=O)c1ccc(S(=O)(=O)N(C)C)cc1)c1nc2ccc(F)cc2s1` gave Calb FLC inactive, CSC inhib inactive, Mdm2-MdmX inh inactive, NALP3 yeast inh inactive, T cruzi repl 67.3 and Beta apoptosis inactive.
`N=c1n(CC(=O)c2ccc([N+](=O)[O-])cc2)c2ccccc2n1Cc1ccccc1` gave Calb FLC inactive, CSC inhib inactive, Mdm2-MdmX inh inactive, NALP3 yeast inh inactive, T cruzi repl inactive and Beta apoptosis inactive.
`Cc1ccc(C(C)C)c(OCCCNCc2cccnc2)c1` gave Calb FLC inactive, CSC inhib inactive, Mdm2-MdmX inh inactive, NALP3 yeast inh inactive, T cruzi repl inactive and Beta apoptosis inactive.
Screening COc1cccc(-c2cccc(NC(=O)C3CCN(Cc4nccs4)CC3)c2)c1 returned Calb FLC inactive, CSC inhib inactive, Mdm2-MdmX inh inactive, NALP3 yeast inh inactive, T cruzi repl inactive and Beta apoptosis inactive.
Screening Cc1ccc(S(=O)(=O)N(C)C)cc1NC(=S)NC(=O)C12CC3CC(CC(C3)C1)C2 returned Calb FLC inactive, CSC inhib 77, Mdm2-MdmX inh inactive, NALP3 yeast inh inactive and T cruzi repl inactive.
Screening N#Cc1c(NC(=O)CSc2n[nH]c(Cc3ccccc3)n2)oc(-c2ccccc2)c1-c1ccccc1 returned Calb FLC inactive, CSC inhib 102, Mdm2-MdmX inh inactive, NALP3 yeast inh inactive and T cruzi repl inactive.
`CC#CC[N+](C)(C)CCCCCCCC` gave Calb FLC inactive, CSC inhib inactive, Mdm2-MdmX inh inactive, NALP3 yeast inh inactive, T cruzi repl inactive and Beta apoptosis 131.
Screening COc1ccc(OCC(O)Cn2cnc(-c3ccc(Br)cc3)c2)cc1 (configuration not stated) returned Calb FLC inactive, CSC inhib inactive, Mdm2-MdmX inh inactive, NALP3 yeast inh inactive, T cruzi repl inactive and Beta apoptosis inactive.
`COc1ccc(CN(C)C(=O)c2ccc(NS(=O)(=O)c3ccc(F)cc3)cc2)c(OC)c1OC` gave Calb FLC inactive, CSC inhib inactive, Mdm2-MdmX inh inactive, NALP3 yeast inh inactive, T cruzi repl inactive and Beta apoptosis 95.5.
For CCN(Cc1ccccc1)C(=O)c1cc(-c2ccc(OC)c(OC)c2)nc2ccccc12 the results were Calb FLC inactive, CSC inhib inactive, Mdm2-MdmX inh inactive, NALP3 yeast inh inactive, T cruzi repl inactive and Beta apoptosis inactive.
Screening O=c1[nH]c(C2CCN(S(=O)(=O)c3ccc(S(=O)(=O)NC4CC4)cc3)CC2)nc2c1nnn2Cc1ccc(F)cc1 returned Calb FLC inactive, CSC inhib inactive, Mdm2-MdmX inh inactive, NALP3 yeast inh inactive, T cruzi repl inactive and Beta apoptosis inactive.
For CCN(CC)CC#CCC(O)(c1ccccc1)C1CCCC1 (configuration not stated) the results were Calb FLC inactive, CSC inhib inactive, Mdm2-MdmX inh inactive, NALP3 yeast inh inactive, T cruzi repl 59 and Beta apoptosis inactive.
Screening COc1ccc(-c2csc(NCc3ccco3)n2)cc1 returned Calb FLC inactive, CSC inhib inactive, Mdm2-MdmX inh inactive, NALP3 yeast inh inactive, T cruzi repl inactive and Beta apoptosis inactive.
`O=C(COC(=O)Cc1ccsc1)Nc1ccc(Cl)cc1F` gave Mdm2-MdmX inh inactive, NALP3 yeast inh inactive and Beta apoptosis inactive.
CN(Cc1ccco1)c1ncnc2ccc(-c3ccc4c(c3)OCO4)cc12 was read as CSC inhib inactive, Mdm2-MdmX inh inactive, NALP3 yeast inh inactive and Beta apoptosis inactive.
Screening CCc1ccccc1NC(=O)Nc1cnccn1 returned Calb FLC inactive, CSC inhib inactive, Mdm2-MdmX inh inactive, NALP3 yeast inh inactive, T cruzi repl inactive and Beta apoptosis inactive.
For CN(CCN(C)C(=O)c1[nH]cnc1C(=O)Nc1ccccc1)C(=O)c1[nH]cnc1C(=O)Nc1ccccc1 the results were CSC inhib inactive, Mdm2-MdmX inh inactive, NALP3 yeast inh inactive and Beta apoptosis inactive.
Cc1csc2ncnc(N3CCN(S(=O)(=O)c4cccc(C(F)(F)F)c4)CC3)c12 was read as Calb FLC inactive, CSC inhib inactive, Mdm2-MdmX inh inactive, NALP3 yeast inh inactive, T cruzi repl inactive and Beta apoptosis 95.
O=C(NCc1ccc2c(c1)OCO2)Nc1ccc(Cl)cc1 was read as Calb FLC inactive, CSC inhib inactive, Mdm2-MdmX inh inactive, NALP3 yeast inh inactive, T cruzi repl inactive and Beta apoptosis inactive.
Screening Cc1nnc(NC(=O)c2c(-c3ccccc3Cl)noc2C)s1 returned Calb FLC 83, CSC inhib inactive, Mdm2-MdmX inh inactive, NALP3 yeast inh inactive, T cruzi repl inactive and Beta apoptosis inactive.
For COc1cccc(CC2(CO)CCCN(C/C=C/c3ccccc3OC)C2)c1 (configuration not stated) the results were Calb FLC inactive, CSC inhib inactive, Mdm2-MdmX inh inactive, NALP3 yeast inh inactive, T cruzi repl 63 and Beta apoptosis inactive.
For CCOc1ccc(CCNC(=O)c2cc(-c3ccccc3)c(N3CCOCC3)s2)cc1 the results were Calb FLC inactive, CSC inhib inactive, Mdm2-MdmX inh inactive, NALP3 yeast inh inactive, T cruzi repl 57.8 and Beta apoptosis inactive.
For COc1nc(N/N=C/c2ccc(-c3ccccc3[N+](=O)[O-])o2)nc(N2CCOCC2)n1 the results were Calb FLC inactive, CSC inhib inactive, Mdm2-MdmX inh inactive, NALP3 yeast inh inactive, T cruzi repl inactive and Beta apoptosis inactive.
Screening O=c1oc(CCO)cc2ccc(Br)cc12 returned Mdm2-MdmX inh inactive, NALP3 yeast inh inactive and Beta apoptosis inactive.
`COc1ccc(OCC(=O)N2CCCC2=O)c([N+](=O)[O-])c1` gave Calb FLC inactive, CSC inhib inactive, Mdm2-MdmX inh inactive, NALP3 yeast inh inactive, T cruzi repl inactive and Beta apoptosis inactive.
